The text below walks through data of ChEMBL document CHEMBL1145747, “Potent inhibition of NTPase/helicase of the West Nile Virus by ring-expanded ("fat") nucleoside analogues” (J Med Chem, 2003).

In brackets after ≈: the same amount, converted by molar mass.

Assay [1] concerns West Nile virus. The assay is described as follows: Inhibitory activity determined against west nile virus (WNV) NTPase/helicase (NTPase/helicase Non structural protein 3) using DNA as substrate. The assay is classed as functional. In short, it runs like this:
(§1)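 WNV NTPase/helicase (2 pmol), purified from culture medium of virus-infected Vero E6 cells, unwinding a partially hybridized 32P 5'-labelled duplex (26-mer release strand on 40-mer template; DNA or RNA per line, 4.7 pM nucleotide base). Conditions: ATP at Km (9.5 µM), 20 mM Tris/HCl pH 7.5, 2 mM MgCl2, 30 min at 30 °C. Released strand resolved on TBE-PAGE and its radioactivity counted. IC50 is 50% of compound-free unwinding; representative of three independent experiments.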

Assay [2] deals with T1, ATP-dependent RNA helicase SUPV3L1, mitochondrial (Homo sapiens, UniProt Q8IYB8).
T1 sequence (Q8IYB8 whole entry): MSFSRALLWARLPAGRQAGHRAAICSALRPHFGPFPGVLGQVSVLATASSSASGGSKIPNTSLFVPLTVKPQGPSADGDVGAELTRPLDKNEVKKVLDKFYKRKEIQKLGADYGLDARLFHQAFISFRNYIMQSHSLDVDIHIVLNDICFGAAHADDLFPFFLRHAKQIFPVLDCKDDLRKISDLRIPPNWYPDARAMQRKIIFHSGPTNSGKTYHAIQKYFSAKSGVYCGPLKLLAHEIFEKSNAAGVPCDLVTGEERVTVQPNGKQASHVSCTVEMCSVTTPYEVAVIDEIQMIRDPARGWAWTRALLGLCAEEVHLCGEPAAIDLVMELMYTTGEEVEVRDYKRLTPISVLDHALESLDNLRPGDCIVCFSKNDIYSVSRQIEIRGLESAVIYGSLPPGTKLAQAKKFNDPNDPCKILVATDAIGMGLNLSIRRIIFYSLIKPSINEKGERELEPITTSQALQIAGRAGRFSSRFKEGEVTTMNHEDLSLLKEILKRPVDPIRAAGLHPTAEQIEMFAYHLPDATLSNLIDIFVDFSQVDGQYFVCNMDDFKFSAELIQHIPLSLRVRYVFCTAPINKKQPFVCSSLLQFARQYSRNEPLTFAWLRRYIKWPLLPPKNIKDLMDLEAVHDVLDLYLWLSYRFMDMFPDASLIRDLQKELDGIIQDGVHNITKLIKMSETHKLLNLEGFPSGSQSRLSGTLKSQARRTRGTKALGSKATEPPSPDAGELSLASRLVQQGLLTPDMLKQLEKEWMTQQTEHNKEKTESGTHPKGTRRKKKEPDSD
As to the kind of experiment: Inhibitory activity determined against human Suv3 helicase using DNA as substrate. In short, it runs like this:
(§2)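 Human Suv3(Δ1-159), expressed in E. coli from pQE60, 0.2 pmol per assay. Substrate: partially hybridized 32P-labelled DNA or RNA duplex (per line), 4.7 pM nucleotide base. Run with ATP at its Km of 4.2 µM in Tris/HCl pH 7.5 with MgCl2, 30 min at 30 °C. Released strand separated by TBE-PAGE and quantified by 32P counting. IC50 is 50% of control unwinding; representative of three experiments.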

In assay [3] the target is T1, ATP-dependent RNA helicase SUPV3L1, mitochondrial. As to the kind of experiment: Inhibitory activity against human Suv3 helicase using RNA as substrate. The method, boiled down: as §2
Assay [4] concerns West Nile virus. As to the kind of experiment: Inhibitory activity determined against west nile virus (WNV) NTPase/helicase (NTPase/helicase Non structural protein 3) using RNA as substrate. The format is functional. The method, boiled down: as §1
Assay [5] deals with West Nile virus. As to the kind of experiment: Inhibitory activity against west nile virus (WNV) NTPase/helicase (NTPase/helicase Non structural protein 3) using RNA as substrate. The assay is classed as functional. The method, boiled down: as §1
Assay [6] deals with West Nile virus. The assay is described as follows: Inhibitory activity against west nile virus (WNV) NTPase/helicase (NTPase/helicase Non structural protein 3) using DNA as substrate. The format is functional. The method, boiled down:
as §1

The IC50 is the concentration that gives 50% inhibition. For `CCCCCCCCCCCCNc1nc(=O)c2c(ncn2Cc2ccc(OC)cc2)c(=O)[nH]1`, the half-maximal inhibitory concentration (IC50) in the assay on West Nile virus [1] was 5 mg/L (≈ 10.7 µM); in assay [2], above 1070 µM; in assay [3], above 1070 µM; in the assay on West Nile virus [4] it was 1 mg/L (≈ 2.14 µM).
For the compound `CCCCCCCCCCCCNc1nc(=O)c2c(ncn2[C@@H]2C[C@H](O)[C@@H](CO)O2)c(=O)[nH]1`, the 50% inhibitory concentration (IC50) in the assay with West Nile virus [1] was 3 mg/L (≈ 6.47 µM); in assay [2], 539 µM; in assay [3], 324 µM; with West Nile virus [4], 100 mg/L (≈ 216 µM).
The corresponding values for `CCCCCCCCCCCCNc1nc(=O)c2c(ncn2[C@H]2C[C@H](O)[C@@H](CO)O2)c(=O)[nH]1` are 3 mg/L (≈ 6.47 µM), 6.47 µM, above 1080 µM and 1.5 mg/L (≈ 3.24 µM).
The corresponding values for `CCCCCCCCCCCCNc1nc(O)c2ncnc-2c(O)n1` are above 500 mg/L, above 1440 µM, above 1440 µM and above 500 mg/L.
The compound `CCCCCCCCNc1nc(=O)c2ncn([C@@H]3O[C@H](CO)[C@@H](O)C3O)c2c(=O)[nH]1` (single isomer, unassigned) showed a half-maximal inhibitory concentration (IC50) in the assay with West Nile virus [1] above 300 mg/L.
On to `CCCCCCCCCCNc1nc(=O)c2ncn([C@@H]3O[C@H](CO)[C@@H](O)C3O)c2c(=O)[nH]1` (single isomer, unassigned), for which the half-inhibitory concentration (IC50) was 30 mg/L (≈ 66.4 µM) in the assay on West Nile virus [1], above 1110 µM in assay [2], 1110 µM in assay [3] and 300 mg/L (≈ 664 µM) in the assay with West Nile virus [4].
Consider `CCCCCCCCCCCCNc1nc(=O)c2ncn([C@@H]3O[C@H](CO)[C@@H](O)C3O)c2c(=O)[nH]1` (single isomer, unassigned), for which the IC50 was 1 mg/L (≈ 2.09 µM) in the assay on West Nile virus [1], above 1040 µM in assay [2], 313 µM in assay [3] and 10 mg/L (≈ 20.9 µM) in the assay with West Nile virus [4].
Take `CCCCCCCCCCCCCCNc1nc(=O)c2ncn([C@@H]3O[C@H](CO)[C@@H](O)C3O)c2c(=O)[nH]1` (single isomer, unassigned): the half-maximal inhibitory concentration (IC50) with West Nile virus [1] was 3 mg/L (≈ 5.91 µM); in assay [2], 591 µM; in assay [3], 59.1 µM; with West Nile virus [4], above 500 mg/L.
As to `CCCCCCCCCCCCCCCCNc1nc(=O)c2ncn([C@@H]3O[C@H](CO)[C@@H](O)C3O)c2c(=O)[nH]1` (single isomer, unassigned), the concentration for half-maximal inhibition (IC50) in the assay on West Nile virus [1] was 250 mg/L (≈ 467 µM); in assay [2] it was above 933 µM; in assay [3], 56 µM; with West Nile virus [4], 500 mg/L (≈ 933 µM).
With `CCCCCCCCCCCCCCCCCCNc1nc(=O)c2ncn([C@@H]3O[C@H](CO)[C@@H](O)C3O)c2c(=O)[nH]1` (single isomer, unassigned), the 50% inhibitory concentration (IC50) was 5 mg/L (≈ 8.87 µM) in the assay on West Nile virus [1], above 887 µM in assay [2], 53.2 µM in assay [3] and 100 mg/L (≈ 177 µM) with West Nile virus [4].
`CCCCCCCNc1nc(=O)c2c(ncn2C2O[C@H](CO)[C@@H](O)C2O)c(=O)[nH]1` (single isomer, unassigned) yielded an IC50 in the assay on West Nile virus [1] above 300 mg/L.
In the assay with West Nile virus [1], `CCCCCNc1nc(=O)c2c(ncn2C2O[C@H](CO)[C@@H](O)C2O)c(=O)[nH]1` (single isomer, unassigned) gave an IC50 above 300 mg/L.
Still for that read-out and setting: the same measure for `CCCNc1nc(=O)c2c(ncn2C2O[C@H](CO)[C@@H](O)C2O)c(=O)[nH]1` (single isomer, unassigned): above 300 mg/L; for `CCNc1nc(=O)c2c(ncn2C2O[C@H](CO)[C@@H](O)C2O)c(=O)[nH]1` (single isomer, unassigned): above 300 mg/L.
Still for that read-out and setting: the same measure for `CNc1nc(=O)c2c(ncn2C2O[C@H](CO)[C@@H](O)C2O)c(=O)[nH]1` (single isomer, unassigned): above 300 mg/L.
For `CCCCNc1nc(=O)c2c(ncn2C2O[C@H](CO)[C@@H](O)C2O)c(=O)[nH]1` (single isomer, unassigned), in the assay with West Nile virus [1], the IC50 is above 300 mg/L.
Still for that read-out and setting: the same measure for `CCCCCCNc1nc(=O)c2c(ncn2C2O[C@H](CO)[C@@H](O)C2O)c(=O)[nH]1` (single isomer, unassigned): above 300 mg/L; for `CN(C)c1nc(=O)c2c(ncn2C2O[C@H](CO)[C@@H](O)C2O)c(=O)[nH]1` (single isomer, unassigned): above 300 mg/L; for `O=c1nc(NCCCc2ccccc2)[nH]c(=O)c2c1ncn2C1O[C@H](CO)[C@@H](O)C1O` (single isomer, unassigned): above 500 mg/L.
For the compound `O=c1nc(NCCc2ccccc2)[nH]c(=O)c2c1ncn2C1O[C@H](CO)[C@@H](O)C1O` (single isomer, unassigned), the IC50 in the assay on West Nile virus [1] is above 500 mg/L.
For the compound `O=c1nc(NCc2ccccc2)[nH]c(=O)c2c1ncn2C1O[C@H](CO)[C@@H](O)C1O` (single isomer, unassigned), the concentration for half-maximal inhibition (IC50) in the assay with West Nile virus [1] was above 500 mg/L.
Turning to `O=c1nc(Nc2ccccc2)[nH]c(=O)c2c1ncn2C1O[C@H](CO)[C@@H](O)C1O` (single isomer, unassigned), the values for the ED200 in the assay on West Nile virus [5] and in the assay on West Nile virus [6] were 100 µg/mL and 300 µg/mL, respectively. For the same compound, the concentration for half-maximal inhibition (IC50) in assay [2] and in assay [3] was above 1290 µM each time.
For `O=c1nc(NCCCCc2ccccc2)[nH]c(=O)c2c1ncn2C1O[C@H](CO)[C@@H](O)C1O` (single isomer, unassigned), in the assay with West Nile virus [1], the IC50 is above 500 mg/L.
